In test [1] the target is T1, 5-hydroxytryptamine receptor 6 (Homo sapiens, UniProt P50406). As to the kind of experiment: Inhibition of [3H]LSD binding to human recombinant 5HT6 receptor expressed in HEK293 cells at 100 nM after 60 mins by liquid scintillation counting. Type of test: cell-based. An outline of the steps:
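Single-point competition at 100 nM test compound against [3H]-LSD on membranes from HEK-293 cells expressing recombinant human 5-HT6 receptor. Percent inhibition of radioligand binding reported.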

Test [2] deals with T1, 5-hydroxytryptamine receptor 6. As to the kind of experiment: Displacement of [3H]LSD from human recombinant 5HT6 receptor expressed in HEK293 cells after 60 mins by liquid scintillation counting. Type of test: cell-based. In short, it runs like this:
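Competition binding on membranes from HEK-293 cells expressing recombinant human 5-HT6 receptor, with [3H]-LSD as radioligand. […] Values are mean ± SEM of three experiments.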
For orientation: In a radioligand displacement assay an active substance lowers the binding of a labelled ligand.

Test [3] shares this target. The test is described as follows: Displacement of [3H]LSD from human cloned 5HT6 receptor expressed in human HeLa cells. Type of test: cell-based.
The target is the same in test [4]. The test is described as follows: Antagonist activity at human 5HT6 receptor expressed in HEK293F cells assessed as inhibition of 5-HT-stimulated cAMP production after 30 mins by HTRF assay. Type of test: functional, cell-based. An outline of the steps: (§1)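 HEK-293F cells stably expressing human 5-HT6 receptor. Compounds were tested against 5-HT-stimulated cAMP production, with cAMP read by homogeneous time-resolved fluorescence (HTRF). Antagonism expressed as Imax and IC50. Data are mean ± SEM of three experiments.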

Test [5] concerns the target T2, 5-hydroxytryptamine receptor 1A (Homo sapiens, UniProt P08908).
T2 sequence (P08908 whole entry): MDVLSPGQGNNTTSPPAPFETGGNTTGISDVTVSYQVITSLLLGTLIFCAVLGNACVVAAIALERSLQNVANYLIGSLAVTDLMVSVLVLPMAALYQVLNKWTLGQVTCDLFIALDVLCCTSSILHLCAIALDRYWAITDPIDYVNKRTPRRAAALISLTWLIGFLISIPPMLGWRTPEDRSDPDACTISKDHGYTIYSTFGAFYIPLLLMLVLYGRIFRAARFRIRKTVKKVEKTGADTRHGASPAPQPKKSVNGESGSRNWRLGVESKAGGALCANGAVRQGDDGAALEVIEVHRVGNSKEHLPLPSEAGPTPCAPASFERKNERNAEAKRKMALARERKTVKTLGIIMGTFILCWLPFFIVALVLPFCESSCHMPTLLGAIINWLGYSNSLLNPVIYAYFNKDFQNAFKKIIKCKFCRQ
The test is described as follows: Inhibition of human 5HT1A receptor.

Test [6] concerns the target T1, 5-hydroxytryptamine receptor 6. The test is described as follows: Antagonist activity at human 5HT6 receptor expressed in HEK293F cells assessed as inhibition of 5-HT-stimulated cAMP production at […] after 30 mins by HTRF assay relative to (+/-)-6-chloro-N-(3-(1-methylpyrrolidin-3-yl)-1H-inden-5-yl)imidazo[2,1-b]thiazole-5-sulfonamide. Type of test: functional, cell-based. On the technique in general: cAMP levels reflect the balance of adenylyl cyclase and phosphodiesterase activity.

Test [7] has as its target T3, Adrenergic receptor alpha-2 (Homo sapiens, UniProt P08913+P18825+P18089).
T3 sequence (P08913 whole entry): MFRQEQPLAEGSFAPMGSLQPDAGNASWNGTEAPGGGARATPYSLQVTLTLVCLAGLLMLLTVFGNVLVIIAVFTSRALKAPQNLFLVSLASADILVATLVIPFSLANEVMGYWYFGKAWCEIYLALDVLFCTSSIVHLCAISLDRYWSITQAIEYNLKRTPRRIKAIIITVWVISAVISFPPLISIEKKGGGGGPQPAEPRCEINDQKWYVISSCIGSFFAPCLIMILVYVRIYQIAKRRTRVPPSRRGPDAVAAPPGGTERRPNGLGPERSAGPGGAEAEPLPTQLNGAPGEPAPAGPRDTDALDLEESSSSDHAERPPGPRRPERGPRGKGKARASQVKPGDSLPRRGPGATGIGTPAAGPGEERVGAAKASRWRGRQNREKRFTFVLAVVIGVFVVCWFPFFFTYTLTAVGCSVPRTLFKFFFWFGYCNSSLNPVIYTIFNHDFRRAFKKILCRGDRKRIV
T3 sequence (P18825 whole entry): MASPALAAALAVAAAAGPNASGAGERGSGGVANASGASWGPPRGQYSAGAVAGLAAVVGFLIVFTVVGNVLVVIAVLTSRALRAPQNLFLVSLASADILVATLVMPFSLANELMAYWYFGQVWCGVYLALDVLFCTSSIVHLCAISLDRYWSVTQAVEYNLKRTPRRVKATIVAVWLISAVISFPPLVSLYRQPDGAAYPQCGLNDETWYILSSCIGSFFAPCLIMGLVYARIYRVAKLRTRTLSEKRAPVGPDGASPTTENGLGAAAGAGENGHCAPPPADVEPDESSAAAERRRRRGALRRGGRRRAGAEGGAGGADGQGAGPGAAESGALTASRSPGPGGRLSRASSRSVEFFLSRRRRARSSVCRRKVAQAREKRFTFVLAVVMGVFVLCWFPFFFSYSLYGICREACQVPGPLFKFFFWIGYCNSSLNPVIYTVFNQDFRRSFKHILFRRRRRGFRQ
T3 sequence (P18089 whole entry): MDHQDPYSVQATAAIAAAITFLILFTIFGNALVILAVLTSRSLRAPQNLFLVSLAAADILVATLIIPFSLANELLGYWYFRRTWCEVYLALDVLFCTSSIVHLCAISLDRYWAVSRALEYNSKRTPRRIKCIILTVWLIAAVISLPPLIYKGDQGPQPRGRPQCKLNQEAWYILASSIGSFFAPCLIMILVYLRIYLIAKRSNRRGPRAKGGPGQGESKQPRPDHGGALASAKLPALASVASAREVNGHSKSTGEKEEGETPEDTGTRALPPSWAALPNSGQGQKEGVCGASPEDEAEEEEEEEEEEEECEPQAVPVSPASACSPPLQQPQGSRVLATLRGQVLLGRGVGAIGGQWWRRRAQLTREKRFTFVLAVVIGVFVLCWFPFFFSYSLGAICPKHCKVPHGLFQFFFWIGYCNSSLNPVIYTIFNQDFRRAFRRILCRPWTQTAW
The test is described as follows: Inhibition of human alpha 2 adrenoceptor.

Test [8] deals with Sodium-dependent serotonin transporter (Homo sapiens, UniProt P31645). As to the kind of experiment: Inhibition of human SERT.
Sequence of Sodium-dependent serotonin transporter (P31645 whole entry): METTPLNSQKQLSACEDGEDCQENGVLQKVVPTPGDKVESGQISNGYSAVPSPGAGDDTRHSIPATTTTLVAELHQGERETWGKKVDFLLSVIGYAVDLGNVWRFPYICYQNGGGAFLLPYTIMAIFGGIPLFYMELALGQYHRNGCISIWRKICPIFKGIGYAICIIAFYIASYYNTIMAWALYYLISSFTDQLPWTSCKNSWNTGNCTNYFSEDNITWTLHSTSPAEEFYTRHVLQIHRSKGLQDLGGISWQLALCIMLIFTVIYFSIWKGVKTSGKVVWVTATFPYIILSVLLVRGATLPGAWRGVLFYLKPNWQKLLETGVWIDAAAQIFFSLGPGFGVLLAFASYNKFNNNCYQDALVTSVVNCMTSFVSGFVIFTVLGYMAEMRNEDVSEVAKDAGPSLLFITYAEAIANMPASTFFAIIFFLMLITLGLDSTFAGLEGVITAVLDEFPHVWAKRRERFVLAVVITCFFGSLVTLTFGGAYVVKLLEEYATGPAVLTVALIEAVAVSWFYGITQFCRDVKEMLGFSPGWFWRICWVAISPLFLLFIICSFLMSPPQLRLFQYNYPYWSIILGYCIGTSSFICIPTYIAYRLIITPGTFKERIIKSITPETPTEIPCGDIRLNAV
Test [9] deals with T4, 5-hydroxytryptamine receptor 2C (Homo sapiens, UniProt P28335).
T4 sequence (P28335 whole entry): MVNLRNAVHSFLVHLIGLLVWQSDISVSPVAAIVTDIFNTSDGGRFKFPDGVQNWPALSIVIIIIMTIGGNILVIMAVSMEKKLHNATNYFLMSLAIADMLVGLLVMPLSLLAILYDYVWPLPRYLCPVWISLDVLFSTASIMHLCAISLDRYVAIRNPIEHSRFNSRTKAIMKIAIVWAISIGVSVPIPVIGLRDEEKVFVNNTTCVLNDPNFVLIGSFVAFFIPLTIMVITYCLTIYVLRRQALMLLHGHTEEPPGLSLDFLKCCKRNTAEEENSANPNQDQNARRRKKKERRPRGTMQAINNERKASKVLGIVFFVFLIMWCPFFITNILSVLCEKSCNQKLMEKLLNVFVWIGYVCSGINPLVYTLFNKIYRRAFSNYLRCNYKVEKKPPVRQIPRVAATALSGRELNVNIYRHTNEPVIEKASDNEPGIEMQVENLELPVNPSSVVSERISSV
The test is described as follows: Inhibition of human 5HT2C receptor.

Test [10] addresses T1, 5-hydroxytryptamine receptor 6. As to the kind of experiment: Antagonist activity at human 5HT6 receptor expressed in HEK293F cells assessed as inhibition of 5-HT-stimulated cAMP production at […] after 30 mins by HTRF assay. Type of test: functional, cell-based. An outline of the steps: as §1

Where only a bound is given, the exact number is not on record here.

T1 sequence (P50406 whole entry): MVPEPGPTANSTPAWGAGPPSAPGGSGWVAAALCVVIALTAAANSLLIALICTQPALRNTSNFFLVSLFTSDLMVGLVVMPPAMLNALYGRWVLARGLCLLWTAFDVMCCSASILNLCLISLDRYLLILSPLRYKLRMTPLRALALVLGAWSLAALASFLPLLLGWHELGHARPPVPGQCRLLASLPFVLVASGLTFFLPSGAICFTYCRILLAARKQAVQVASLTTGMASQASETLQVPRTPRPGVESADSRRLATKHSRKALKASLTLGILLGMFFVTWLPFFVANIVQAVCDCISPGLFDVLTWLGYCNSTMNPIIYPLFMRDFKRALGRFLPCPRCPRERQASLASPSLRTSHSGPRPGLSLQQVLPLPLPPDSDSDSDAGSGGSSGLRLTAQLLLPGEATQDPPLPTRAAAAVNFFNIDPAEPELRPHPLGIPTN

Take `CN1CCOc2ccc(S(=O)(=O)Nc3ccc4c(c3)/C(=N\NC3=NCCN3)CC4)cc21`: the inhibition (usually the drop in the measured response relative to a control, in per cent) in test [1] was > 80%. In addition, in test [2], the Ki (in general, the equilibrium dissociation constant of an inhibitor or competing ligand from its target) came out at 70 nM.

Regarding `COc1ccc(S(=O)(=O)Nc2ccc3[nH]cc(/C(C)=N/NC(=N)N)c3c2)cc1`, in test [3], the inhibition constant (Ki) was 1 nM.

Turning to `CN1CCOc2ccc(S(=O)(=O)Nc3ccc4c(c3)/C(=N/NC(=N)N)CC4)cc21`, the IC50 in test [4] was 581 nM; in [5], > 1000 nM. Further, the Imax in [6] was found to be 187%. For the same compound, in test [1], the inhibition is > 80%. Also, the inhibition constant Ki in test [2] worked out at 26 nM.

With `Cl.N=C(N)N/N=C1\CCc2ccc(NS(=O)(=O)c3ccc4ccccc4c3)cc21`, the figures for the IC50 in [4], in test [5] and in test [7] were 53 nM, > 1000 nM and > 1000 nM, respectively. Moreover, the Imax in test [6] was determined as 127%. Besides, in [1], the inhibition is > 80%. For the same compound, in [2], the Ki was determined as 62 nM.

Take `CC1(C)C/C(=N\NC(=N)N)c2cc(NS(=O)(=O)c3c(Cl)nc4sccn34)ccc21.Cl`: the IC50 is 238 nM in test [4]; > 1000 nM in test [5]; > 10000 nM in [8]; > 1000 nM in test [9]; > 1 ×10⁴ nM in [7]. In addition, the Imax in test [6] turned out to be 146%. Besides, the inhibition in test [1] was > 80%. The Ki in test [2] is 5.2 nM.

Consider `CN1CCC(C2=CCc3ccc(NS(=O)(=O)c4c(Cl)nc5sccn45)cc32)C1` (configuration not stated), for which the IC50 in [4] is 1580 nM. The inhibition in [1] was > 80%. The Imax in test [10] turned out to be 100%. In addition, the Ki in test [2] was 3 nM.

For the compound `C/C(=N\NC(=N)N)c1cn(S(=O)(=O)c2ccc(N)cc2)c2ccccc12`, in [3], the inhibition constant (Ki) is ≤ 8 nM.

As to `C/C(=N\NC(=N)N)c1cn(S(=O)(=O)c2c(Cl)nc3sccn23)c2ccccc12`, the Ki in test [3] is ≤ 8 nM.

On to `CC1(C)C/C(=N\NC2=NCCN2)c2cc(NS(=O)(=O)c3c(Cl)nc4sccn34)ccc21`, for which, in test [1], the inhibition turned out to be 77%.

Turning to `N=C(N)N/N=C1\CCc2c(NS(=O)(=O)c3c(Cl)nc4sccn34)cccc21`, the inhibition in test [1] came to 2%.

In the case of `CN(c1ccc2c(c1)/C(=N/NC(=N)N)CC2)S(=O)(=O)c1c(Cl)nc2sccn12.Cl`, the results for the IC50 in [4], in test [5] and in test [7] were 54 nM, > 1000 nM and > 1000 nM, respectively. Besides, in [6], the Imax was 102%. Further, in test [1], the inhibition is > 80%. The inhibition constant Ki in [2] came to 4.1 nM.

Take `Cl.N=C(N)N/N=C1\CCc2cc(NS(=O)(=O)c3c(Cl)nc4sccn34)ccc21`: the values for the IC50 in test [4], in [5] and in test [7] were 47 nM, > 10000 nM and > 1000 nM, respectively. The Imax in test [6] was determined as 173%. The inhibition in [1] is > 80%. In test [2], the Ki was 2.6 nM.

These data come from ChEMBL document CHEMBL1155221, “Identification of novel indanylsulfonamide guanylhydrazones as potent 5-HT6 serotonin receptor antagonists” (J Med Chem, 2009).
